Substitutions are numbered along the chain they refer to.
Legend:
[1] = target: T1, wild-type AR (in LAPC-4 cells) (Homo sapiens, UniProt P10275); format: binding
T1 sequence (P10275 1-920): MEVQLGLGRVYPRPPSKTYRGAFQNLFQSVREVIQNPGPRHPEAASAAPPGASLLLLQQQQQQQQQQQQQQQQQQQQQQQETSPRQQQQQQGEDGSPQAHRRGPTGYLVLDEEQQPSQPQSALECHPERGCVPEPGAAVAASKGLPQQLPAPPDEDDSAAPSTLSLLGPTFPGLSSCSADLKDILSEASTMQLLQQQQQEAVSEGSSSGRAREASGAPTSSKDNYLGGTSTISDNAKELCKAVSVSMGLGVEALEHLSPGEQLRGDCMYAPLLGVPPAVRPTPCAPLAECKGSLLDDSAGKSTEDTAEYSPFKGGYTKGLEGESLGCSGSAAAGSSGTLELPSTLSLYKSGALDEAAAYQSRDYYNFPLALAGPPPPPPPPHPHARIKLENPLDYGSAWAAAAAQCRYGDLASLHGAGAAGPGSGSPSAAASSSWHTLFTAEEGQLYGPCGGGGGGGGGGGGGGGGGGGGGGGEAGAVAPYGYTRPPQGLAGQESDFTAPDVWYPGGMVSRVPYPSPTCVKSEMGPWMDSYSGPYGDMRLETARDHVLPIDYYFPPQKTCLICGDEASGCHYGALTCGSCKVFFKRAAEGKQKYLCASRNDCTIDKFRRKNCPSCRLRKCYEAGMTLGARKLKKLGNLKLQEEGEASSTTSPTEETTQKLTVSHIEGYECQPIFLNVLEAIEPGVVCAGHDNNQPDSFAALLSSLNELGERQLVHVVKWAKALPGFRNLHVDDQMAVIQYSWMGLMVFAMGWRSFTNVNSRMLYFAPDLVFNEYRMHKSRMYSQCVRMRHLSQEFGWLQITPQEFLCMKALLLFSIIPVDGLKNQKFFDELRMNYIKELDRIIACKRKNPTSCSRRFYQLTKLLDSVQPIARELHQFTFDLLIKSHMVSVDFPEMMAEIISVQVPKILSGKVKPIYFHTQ

[2] = target: human CYP17 (Homo sapiens, UniProt P05093); assay: Acetic acid releasing assay for CYP17 activity in 293T-CYP17 cells; format: cell-based; details: read-out: CYP17 IC50, each in duplicate
[3] = tested on: androgen-induced AR transcription; assay: Transcriptional activation luciferase assay; format: cell-based, human; details: LNCaP, ARR-2 reporter, with or without DHT
Outline: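 LNCaP cells were kept steroid-free for 3 days, plated at 1 × 10^5 cells/well, then co-transfected with ARR2-Luc and Renilla pRL-null using Lipofectamine 2000. After 24 h at 37 °C, cells in serum-free phenol red-free RPMI were treated in triplicate with DHT, ethanol vehicle and/or test compound for 18 h. A dual luciferase read-out gave fold induction over control, normalized to Renilla.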

[4] = tested on: LNCaP cells; assay: Cell proliferation / viability XTT assay, LNCaP; format: cell-based; details: Homo sapiens; for GI50: read-out: Cell growth inhibition GI50 LNCaP; for IC50: read-out: IC50 in DHT stimulated LNCaP cells; for inhibition at 10 µM: read-out: inhibition of LNCaP proliferation
[5] = tested on: androgen receptor expression in LNCaP cells; assay: AR down-regulation in LNCaP cells, western blot densitometry; format: cell-based, human; details: for AR down-regulation (in words): highest concentration (15 μM) tested
[6] = target: T2, mutant T877A AR (in LNCaP cells) (Homo sapiens, UniProt P10275, T878A); format: binding
T2 sequence (P10275 1-920 T878A): T1 sequence (P10275 1-920) with T878A

[7] = tested on: LAPC-4 cells; assay: Cell proliferation / viability XTT assay, LAPC-4; format: cell-based; details: Homo sapiens; for GI50: LAPC4, read-out: Cell growth inhibition GI50 LAPC-4; for IC50: LAPC4, read-out: IC50 in DHT stimulated LAPC4 proliferation
Outline: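 Cells moved to steroid-free medium (phenol red-free RPMI, 5% dextran-coated charcoal-treated serum, 1% penicillin/streptomycin) 3 days before plating at 1.5 × 10^4 cells/well. After 24 h attachment, they were given steroid-free medium with ethanol vehicle, androgens and/or test compound, changed every three days. Viability was read by XTT absorbance on day 7. Each result is the average of at least three wells.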

[8] = tested on: AR protein in LAPC-4 tumors; assay: AR protein levels in excised LAPC-4 tumors, western blot; format: in vivo, male SCID mice
[9] = tested on: prostate, seminal vesicles, and the testes; assay: Urogenital tissue weights in LAPC-4 xenograft mice; format: in vivo, male SCID mice; details: 31 days, 0.15 mmol/kg; 3 and 5 s.c. b.i.d., 4 and 5-acetate p.o.
Outline: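 Male SCID mice, 4–6 weeks old, housed pathogen-free with food and water ad libitum. LAPC-4 cells were scraped into DPBS, pelleted and resuspended in Matrigel (10 mg/ml) at 2.0 × 10^7 cells/mL before inoculation. Vehicle was 0.3% HPC; test compounds were given at 0.15 mmol/kg. After 31 days of treatment, prostate, seminal vesicles and testes were excised and weighed and compared with vehicle controls.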

[10] = tested on: LAPC-4 xenografts; assay: LAPC-4 prostate cancer xenograft anti-tumor efficacy; format: in vivo, male SCID mice; details: for efficacy of oral dosing (in words): first study, 0.15 mmol/kg o.d. p.o. up to day 24
[11] = Toxicity monitoring in LAPC-4 xenograft mice; format: in vivo, male SCID mice; details: third study; for deaths of mice: 10 mice per group

Chain of human CYP17 (P05093 whole entry): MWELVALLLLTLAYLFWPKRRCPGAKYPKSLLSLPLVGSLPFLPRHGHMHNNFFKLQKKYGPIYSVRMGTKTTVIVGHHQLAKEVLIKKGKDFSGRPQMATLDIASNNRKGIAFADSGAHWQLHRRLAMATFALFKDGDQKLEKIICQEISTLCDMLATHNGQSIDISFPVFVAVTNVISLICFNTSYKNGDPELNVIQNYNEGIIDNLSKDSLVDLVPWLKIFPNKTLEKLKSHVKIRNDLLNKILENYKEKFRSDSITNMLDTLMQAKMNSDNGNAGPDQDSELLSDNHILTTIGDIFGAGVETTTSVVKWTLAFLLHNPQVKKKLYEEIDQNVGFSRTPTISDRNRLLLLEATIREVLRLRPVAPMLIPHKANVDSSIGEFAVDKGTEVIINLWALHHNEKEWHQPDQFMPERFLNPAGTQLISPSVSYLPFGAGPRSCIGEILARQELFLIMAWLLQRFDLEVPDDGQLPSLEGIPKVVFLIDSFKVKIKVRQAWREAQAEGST

With `C[C@]12CC[C@@H](N=[N+]=[N-])CC1=CC[C@@H]1[C@@H]2CC[C@]2(C)C(n3cnc4ccccc43)=CC[C@@H]12` [Compound 8, 3α-Azido-17-(1H-benzimidazol-1-yl)androsta-5,16-dien] the EC50 [1] was 2.46 µM, the “binding affinity to the wild-type AR compared to 5 (in words)” value [1] was “greatly reduced” and the IC50 [2] was 0.12 µM. For the same compound, the “AR agonist/antagonist character in transcriptional activation studies” value [3] was “pure AR antagonists”, the GI50 [4] was 7 µM and the IC50 [4] was 16 µM. The inhibition at 10 µM [4] was 60%, the “AR down-regulation (in words)” value [5] was “did not cause down-regulation of AR expression” and the EC50 [6] was 4.34 µM. The “binding to the mutant AR compared to 5 (in words)” value [6] was “greatly reduced”, the GI50 [7] was 19 µM and the IC50 [7] was 19 µM.

With `C[C@]12CC[C@H](O)CC1=CC[C@@H]1[C@@H]2CC[C@]2(C)C(c3cccnc3)=CC[C@@H]12` [Compound 3, 3β-Hydroxy-17-(3-pyridyl)androsta-5,16-dien] the “effect on AR levels in tumors (in words)” value ([8]; first study, 0.15 mmol/kg s.c. b.i.d.) was “no significant effect on AR levels”, the “prostate size/weight (in words)” value [9] was “failed to significantly reduce the size of any of the organs” and the “seminal vesicles size/weight (in words)” value [9] was “failed to significantly reduce the size of any of the organs”. For the same compound, the “testes size/weight (in words)” value [9] was “failed to significantly reduce the size of any of the organs” and the “efficacy of oral dosing (in words)” value [10] was “neither compound demonstrated any significant efficacy”.

With `C[C@]12CC[C@H](OS(N)(=O)=O)CC1=CC[C@@H]1[C@@H]2CC[C@]2(C)C(n3cnc4ccccc43)=CC[C@@H]12` [Compound 9, 3β-O-Sulfamoyl-17-(1H-benzimidazol-1-yl)androsta-5,16-dien] the “effect on LAPC-4 tumor growth, oral (in words)” value ([10]; administered orally as described for 5) was “did not show any significant effect on LAPC-4 tumor growth”.

For `C[C@]12CC[C@H](O)C[C@@H]1CC[C@@H]1[C@@H]2CC[C@]2(C)C(n3cnc4ccccc43)=CC[C@@H]12` [Compound 15, 3β-Hydroxy-17-(1H-benzimidazol-1-yl)-5α-androsta-16-ene], the GI50 [4] was 17.6 µM and the “AR down-regulation (in words)” value [5] was “did not cause down-regulation of AR expression”.

For `CC(=O)O[C@H]1CC[C@@]2(C)C(=CC[C@@H]3[C@@H]2CC[C@]2(C)C(c4cccnc4)=CC[C@@H]32)C1` [Compound 4, 3β-Acetoxy-17-(3-pyridyl)androsta-5,16-dien, reference compound], the “seminal vesicles size/weight (in words)” value [9] was “significantly reduced the size of the seminal vesicles” and the “efficacy of oral dosing (in words)” value [10] was “neither compound demonstrated any significant efficacy”.

For `C[C@]12CC[C@H](O)CC1=CC[C@@H]1[C@@H]2CC[C@]2(C)C(n3cnc4ccccc43)CC[C@@H]12` (stereo partly drawn) [Compound 10, 3β-Hydroxy-17-(1H-benzimidazol-1-yl)androsta-5-ene], the “AR down-regulation (in words)” value [5] was “did not cause down-regulation of AR expression”.

With `C[C@]12CCC(F)CC1=CC[C@@H]1[C@@H]2CC[C@]2(C)C(n3cnc4ccccc43)=CC[C@@H]12` (stereo partly drawn) [Compound 6, 3ξ-Fluoro-17-(1H-benzimidazol-1-yl)androsta-5,16-dien] the “effect on AR protein levels in tumors (in words)” value ([8]; third study, 0.15 mmol/kg s.c., twice daily administration) was “only a minor and statistically insignificant effect on AR protein levels”, the EC50 [1] was 0.934 µM and the “reduction of wild-type AR binding compared to 5” value ([1]; ratio of EC50 to that of 5) was 2.3 fold. The IC50 [2] was 0.15 µM, the “AR agonist/antagonist character in transcriptional activation studies” value [3] was “pure AR antagonists” and the GI50 [4] was 8 µM. The IC50 [4] was 8 µM, the inhibition at 10 µM [4] was 85% and the AR down-regulation ([5]; 15 μM, 24 hours) was 50%. For the same compound, the “efficacy versus LAPC-4 xenografts relative to 5” value ([10]; on equimolar basis) was ~ 2 fold, the “effect on LAPC-4 tumor growth (in words)” value ([10]; third study, 0.15 mmol/kg s.c. once daily) was “as effective in inhibiting LAPC-4 tumor growth as twice daily administration of 5” and the EC50 [6] was 1.6 µM. The “binding to the mutant AR compared to 5 (in words)” value [6] was “not significantly different from binding of 5”, the “changes in mouse weights (in words)” value [11] was “no changes in mouse weights were observed” and the deaths of mice ([11]; 0.15 mmol/kg s.c. once daily) was “five mice”. For the same compound, the deaths of mice ([11]; 0.15 mmol/kg s.c. twice daily) was “two mice”, the “signs of toxicity at internal examination (in words)” value ([11]; necropsy) was “no overt signs toxicity were seen” and the GI50 [7] was 16 µM. It also gave an IC50 [7] of 7 µM.

— paper PMC3171567 (Steroids, 2011)
